# Reference: ChEMBL document CHEMBL4359864, “The synthesis and in vitro biological evaluation of novel fluorinated tetrahydrobenzo[j]phenanthridine-7,12-diones against Mycobacterium tuberculosis” (Eur J Med Chem, 2019)
# Columns and labels:
# [1] = Cytotoxicity against mouse J774A.1 cells assessed as reduction in cell viability incubated for 24 hrs by neutral red uptake assay; format: cell-based, J774.A1
# Summary of the method: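 J774A.1 cells in DMEM + 10% iFCS, 37°C, 5% CO2, seeded at 40.000 cells/well and left overnight. Twofold dilutions from 128 µM final; 24 h exposure. Neutral red uptake for 3 h, dye extracted with 1:1 ethanol/acetic acid, OD read at 530 nm (reference 620 nm). CC50 = 50% reduction in uptake; mean of triplicates.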
# Klebsiella pneumoniae = assay: Antibacterial activity against Klebsiella pneumoniae ATCC 13883 incubated for 24 hrs by resazurin dye based fluorimetric assay; format: functional, organism-based; conditions: ATCC 13883, 24 h
# Summary of the method: (§1)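 Resazurin microtiter assay: compounds from 10 mM DMSO stock, twofold serial dilutions from 64 µM final in growth medium, in triplicate. Inoculum from frozen glycerol stocks. Exposure 24 h, or 7 days for Mtb H37Ra (7H9 + 0.5% glycerol + 10% OADC). Then 0.01% resazurin was added and plates were incubated at 37°C until pink. Fluorescence read at ex 550/em 590 nm; mean of triplicates.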
# Mycobacterium marinum = assay: Antimycobacterial activity against Mycobacterium marinum NCTC 2275 by resazurin dye based fluorimetric assay; format: functional, organism-based
# Summary of the method: (§2)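 Resazurin microtiter method as for the bacterial panel. Mycobacteria grown in 7H9 with 10% OADC and 0.5% glycerol; for BCG, 0.05% Tween 80 replaced the glycerol. Cultures were sonicated and needle-passed to single cells. Incubation at 37°C, or 32°C for M. marinum. Fluorescence read at ex 550/em 590 nm; mean of triplicates.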
# [2] = Antimycobacterial activity against Mycobacterium avium subsp. avium ATCC 25291 by resazurin dye based fluorimetric assay; format: functional; summary of the method: as §2
# Escherichia coli = assay: Antibacterial activity against Escherichia coli ATCC 8739 incubated for 24 hrs by resazurin dye based fluorimetric assay; format: functional, organism-based; conditions: ATCC 8739, ATCC 8739, 24 h; summary of the method: as §1
# Pseudomonas aeruginosa = assay: Antibacterial activity against Pseudomonas aeruginosa ATCC 9027 incubated for 24 hrs by resazurin dye based fluorimetric assay; format: functional, organism-based; conditions: ATCC 9027, 24 h; summary of the method: as §1
# Enterococcus faecium = assay: Antibacterial activity against Enterococcus faecium ATCC 19434 incubated for 24 hrs by resazurin dye based fluorimetric assay; format: functional, organism-based; conditions: ATCC 19434, 24 h; summary of the method: as §1
# Staphylococcus aureus = assay: Antibacterial activity against Staphylococcus aureus ATCC 6538 incubated for 24 hrs by resazurin dye based fluorimetric assay; format: functional, organism-based; conditions: ATCC 6538, 24 h; summary of the method: as §1
# Streptococcus pneumoniae = assay: Antibacterial activity against Streptococcus pneumoniae ATCC BAA-334 incubated for 24 hrs by resazurin dye based fluorimetric assay; format: functional, organism-based; conditions: ATCC BAA-334, 24 h; summary of the method: as §1
# [3] = test system: Mycobacterium tuberculosis; assay: Antibacterial activity against Mycobacterium tuberculosis H37Ra ATCC 25177 incubated for 7 days by resazurin dye based fluorimetric assay; format: functional, organism-based; conditions: H37Ra ATCC 25177, 168 h; summary of the method: as §1
# [4] = test system: Mycobacterium tuberculosis; assay: Antimycobacterial activity against Mycobacterium tuberculosis H37Ra lux incubated for 7 days by luminometric assay; format: functional, organism-based; conditions: 168 h
# Summary of the method: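 Twofold serial dilutions in 7H9/OADC/glycerol, in triplicate, inoculated with a suspension of 10.000 RLU per mL. After 7 days, n-decanal (1% v/v in ethanol) was added and luminescence read. IC50 and MIC (90% growth reduction) were derived from the mean of triplicates.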
# CYP450 [5] = target: T1, CYP450 (Homo sapiens, UniProt P04798+P05177+P05181+P08684+P10632+P10635+P11509+P11712+P13584+P20813+P20815+P20853+P24462+P24903+P33260+P33261+P51589+P78329+P98187+Q02928+Q08477+Q16678+Q16696+Q5TCH4+Q6VVX0+Q7Z449+Q8TAV3+Q96SQ9+Q9HB55); assay: Microsomal stability in human liver microsomes assessed as CYP450-mediated metabolism by measuring compound remaining at 5 uM and measured for 15 mins in presence of NADPH by UPLC-MS/MS analysis (reference value: 100%); format: ADME; conditions: read-out: Stability
# Summary of the method: (§3)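 Compound at 5 µM with 0.5 mg/mL liver microsomes in PBS. Phase I was started with 1 mM NADPH; phase II used 2 mM UDPGA. Diclofenac served as reference. Samples taken at 0, 15, 30 and 60 min were quenched in ice-cold acetonitrile, centrifuged at 4°C and analysed by LC-MS. Mean of at least two replicates ± SD.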
# CYP450 [6] = target: T1, CYP450; assay: Microsomal stability in human liver microsomes assessed as CYP450-mediated metabolism by measuring compound remaining at 5 uM and measured for 30 mins in presence of NADPH by UPLC-MS/MS analysis (reference value: 100%); format: ADME; conditions: read-out: Stability; summary of the method: as §3
# CYP450 [7] = target: T1, CYP450; assay: Microsomal stability in human liver microsomes assessed as CYP450-mediated metabolism by measuring compound remaining at 5 uM and measured for 60 mins in presence of NADPH by UPLC-MS/MS analysis (reference value: 100%); format: ADME; conditions: read-out: Stability; summary of the method: as §3
# UGT [8] = target: T2, UGT (Homo sapiens, UniProt O60656+O75310+O75795+P06133+P0DTE4+P0DTE5+P16662+P19224+P22309+P22310+P35503+P35504+P36537+P54855+Q6UWM9+Q9BY64+Q9HAW7+Q9HAW8+Q9HAW9); assay: Microsomal stability in human liver microsomes assessed as UGT-mediated metabolism by measuring compound remaining at 5 uM and measured for 15 mins in presence of UDPGA by UPLC-MS/MS analysis (reference value: 100%); format: ADME; conditions: read-out: Stability; summary of the method: as §3
# UGT [9] = target: T2, UGT; assay: Microsomal stability in human liver microsomes assessed as UGT-mediated metabolism by measuring compound remaining at 5 uM and measured for 30 mins in presence of UDPGA by UPLC-MS/MS analysis (reference value: 100%); format: ADME; conditions: read-out: Stability; summary of the method: as §3
# UGT [10] = target: T2, UGT; assay: Microsomal stability in human liver microsomes assessed as UGT-mediated metabolism by measuring compound remaining at 5 uM and measured for 60 mins in presence of UDPGA by UPLC-MS/MS analysis (reference value: 100%); format: ADME; conditions: read-out: Stability; summary of the method: as §3
# CYP450 [11] = assay: Microsomal stability in mouse liver microsomes assessed as CYP450-mediated metabolism by measuring compound remaining at 5 uM and measured for 15 mins in presence of NADPH by UPLC-MS/MS analysis (reference value: 100%); format: ADME; conditions: read-out: Stability; summary of the method: as §3
# CYP450 [12] = assay: Microsomal stability in mouse liver microsomes assessed as CYP450-mediated metabolism by measuring compound remaining at 5 uM and measured for 30 mins in presence of NADPH by UPLC-MS/MS analysis (reference value: 100%); format: ADME; conditions: read-out: Stability; summary of the method: as §3
# CYP450 [13] = assay: Microsomal stability in mouse liver microsomes assessed as CYP450-mediated metabolism by measuring compound remaining at 5 uM and measured for 60 mins in presence of NADPH by UPLC-MS/MS analysis (reference value: 100%); format: ADME; conditions: read-out: Stability; summary of the method: as §3
# UGT [14] = assay: Microsomal stability in mouse liver microsomes assessed as UGT-mediated metabolism by measuring compound remaining at 5 uM and measured for 15 mins in presence of UDPGA by UPLC-MS/MS analysis (reference value: 100%); format: ADME; conditions: read-out: Stability; summary of the method: as §3
# UGT [15] = assay: Microsomal stability in mouse liver microsomes assessed as UGT-mediated metabolism by measuring compound remaining at 5 uM and measured for 30 mins in presence of UDPGA by UPLC-MS/MS analysis (reference value: 100%); format: ADME; conditions: read-out: Stability; summary of the method: as §3
# UGT [16] = assay: Microsomal stability in mouse liver microsomes assessed as UGT-mediated metabolism by measuring compound remaining at 5 uM and measured for 60 mins in presence of UDPGA by UPLC-MS/MS analysis (reference value: 100%); format: ADME; conditions: read-out: Stability; summary of the method: as §3
# [17] = Selectivity index, ratio of […] for cytotoxicity against mouse J774A.1 cells; format: toxicity, cell-based; conditions: read-out: Selectivity Index
SMILES,CC50 at 24 h [1] [µM],IC50 (Klebsiella pneumoniae) [µM],IC50 (Mycobacterium marinum) [µM],IC50 [2] [µM],IC50 (Escherichia coli) [µM],IC50 (Pseudomonas aeruginosa) [µM],IC50 (Enterococcus faecium) [µM],IC50 (Staphylococcus aureus) [µM],IC50 (Streptococcus pneumoniae) [µM],IC50 [3] [µM],IC50 [4] [µM],MIC90 [4] [µM],"remaining at 0.25 h, 5 µM (CYP450 [5]) [%]","remaining at 0.5 h, 5 µM (CYP450 [6]) [%]","remaining at 1 h, 5 µM (CYP450 [7]) [%]","remaining at 0.25 h, 5 µM (UGT [8]) [%]","remaining at 0.5 h, 5 µM (UGT [9]) [%]","remaining at 1 h, 5 µM (UGT [10]) [%]","remaining at 0.25 h, 5 µM (CYP450 [11]) [%]","remaining at 0.5 h, 5 µM (CYP450 [12]) [%]",further results
CC/C(=C(\c1ccccc1)c1ccc(OCCN(C)C)cc1)c1ccccc1 [TAMOXIFEN],11.1,,,,,,,,,,,,,,,,,,,,
O=C(O)c1cn(C2CC2)c2cc(N3CCNCC3)c(F)cc2c1=O [CIPROFLOXACIN],,< 0.25,,,,,,,,,,,,,,,,,,,
COc1c(N2C[C@@H]3CCCN[C@@H]3C2)c(F)cc2c(=O)c(C(=O)O)cn(C3CC3)c12 [MOXIFLOXACIN],,,0.14,0.19,,,,,,,,,,,,,,,,,
CCn1cc(C(=O)O)c(=O)c2cc(F)c(N3CCNCC3)cc21 [NORFLOXACIN],,,,,> 0.25,> 0.5,,,,,,,,,,,,,,,
O=C1C2=C(C(=O)c3c1cnc1ccc(F)cc31)C1CCC2C1 (stereo not given),> 128,> 64,5.04,0.24,> 64,> 64,> 64,> 64,32 to 64,4 to 8,6.93,57.3,100,100,100,92,79,64,100,100,"remaining at 1 h, 5 µM (CYP450 [13]): 100%; remaining at 0.25 h, 5 µM (UGT [14]): 96%; remaining at 0.5 h, 5 µM (UGT [15]): 92%; remaining at 1 h, 5 µM (UGT [16]): 72%"
O=C1C2=C(C(=O)c3c1cnc1cc(C(F)(F)F)ccc31)C1CCC2C1 (stereo not given),122,> 64,9,3.24,> 64,> 64,> 64,> 64,32 to 64,2 to 4,3.05,7.95,100,100,100,71,63,63,100,100,"selectivity ratio [17]: 15.4; remaining at 1 h, 5 µM (CYP450 [13]): 100%; remaining at 0.25 h, 5 µM (UGT [14]): 62%; remaining at 0.5 h, 5 µM (UGT [15]): 70%; remaining at 1 h, 5 µM (UGT [16]): 51%"
